Assay type in all cases: functional
Holding throughout (conditions): Homo sapiens

For one test, the system named is CCRF-CEM. Kind of test: Concentration required to inhibit 50% cell growth of CCRF-CEM Leukemia cell line. In short, it runs like this: (§1)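 Tested in the NCI in vitro Human Tumor Cell Line Screen. The GI50 is the concentration that causes 50% inhibition of net cell growth and is reported as the log of the molar concentration. If that level is not reached or is exceeded, the value is given as greater or less than the highest or lowest drug concentration.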

A further test deals with HL-60. As to the kind of experiment: Concentration required to inhibit 50% cell growth of HL-60 Leukemia cell line. In short, it runs like this:
as §1

Another test concerns MOLT-4. As to the kind of experiment: Concentration required to inhibit 50% cell growth of MOLT-4 Leukemia cell line. In a few lines: as §1
A further test concerns RPMI-8226. Kind of test: Concentration required to inhibit 50% cell growth of RPMI-8226 Leukemia cell line. In a few lines: as §1
The subject of another test is K562. Kind of test: Concentration required to inhibit 50% cell growth of K-562 Leukemia cell line. In short, it runs like this:
as §1

By GI50 is commonly meant the concentration at which growth is held to half of that of the control. Higher therefore signals less potent growth inhibition. Regarding `COc1cc(-c2cc3ccccc3c3nc(N)c4ccccc4c23)cc(OC)c1OC`, the GI50 was 288 nM with CCRF-CEM; 63.1 nM in the test on HL-60; 372 nM in the test on MOLT-4; 240 nM in the test on RPMI-8226; 79.4 nM in the test with K562.
On to `COc1ccc([C@H]2Cc3ccccc3-c3nc(N)c4ccccc4c32)cc1OC`, for which the GI50 is 1120 nM in the test on CCRF-CEM; 7080 nM in the test on HL-60; 2950 nM in the test on MOLT-4; 2400 nM in the test on RPMI-8226; 2820 nM in the test on K562.
As to `COc1ccc(-c2cc3ccccc3c3nc(N)c4ccccc4c23)c(OC)c1OC`, the GI50 is 372 nM in the test on CCRF-CEM; 380 nM in the test on HL-60; 437 nM with MOLT-4; 288 nM in the test with RPMI-8226; 339 nM with K562.
On the same counts, the results for `COc1ccc(-c2cc3ccccc3c3nc(N)c4ccccc4c23)cc1OC` are 170 nM, 61.7 nM, 234 nM, 126 nM and 45.7 nM.
In the same order, the values of `COc1ccc([C@H]2Cc3ccccc3-c3nc(N)c4ccccc4c32)cc1O` are 13800 nM, 8130 nM, 14500 nM, 5010 nM and 1620 nM.
`COc1cc([C@H]2Cc3ccccc3-c3nc(N)c4ccccc4c32)cc(OC)c1OC`: the GI50 in the test on CCRF-CEM is 2630 nM; in the test with HL-60 it was 1700 nM; in the test with MOLT-4 it was 2630 nM; in the test on RPMI-8226 it was 1820 nM; in the test with K562, 813 nM.
As for `COc1ccc([C@H]2Cc3ccccc3-c3nc(N)c4ccccc4c32)c(OC)c1OC`, the GI50 is 20900 nM in the test on CCRF-CEM; 6760 nM in the test on HL-60; 3470 nM in the test with MOLT-4; 4270 nM in the test with RPMI-8226; 4270 nM in the test with K562.
For `Nc1nc2c3ccccc3cc(-c3ccco3)c2c2ccccc12`, the GI50 in the test with CCRF-CEM was 9770 nM; with HL-60 it was 437 nM; in the test with MOLT-4, 1200 nM; in the test with RPMI-8226, 4570 nM; with K562, 4070 nM.
In the case of `Nc1nc2c3ccccc3cc(-c3ccc4c(c3)OCO4)c2c2ccccc12`, the GI50 in the test on CCRF-CEM is 4070 nM; with HL-60, 4470 nM; with MOLT-4 it was 3310 nM; with RPMI-8226, 2820 nM; with K562, 794 nM.
In the same order, the values of `Nc1nc2c(c3ccccc13)[C@@H](c1ccc3c(c1)OCO3)Cc1ccccc1-2` are 3550 nM, 5500 nM, 4790 nM, 3310 nM and 3090 nM.
For `Nc1nc2c(c3ccccc13)[C@@H](c1ccco1)Cc1ccccc1-2`, the GI50 in the test with CCRF-CEM is 3310 nM; in the test with HL-60 it was 4170 nM; in the test on MOLT-4, 3720 nM; in the test on RPMI-8226 it was 2820 nM; in the test on K562, 3090 nM.
On the same counts, the results for `COc1cc([C@H]2Cc3ccccc3-c3nc(N)c4ccccc4c32)cc(OC)c1O` are 871 nM, 288 nM, 631 nM, 427 nM and 282 nM.
On the same counts, the results for `COc1ccc(OC)c([C@H]2Cc3ccccc3-c3nc(N)c4ccccc4c32)c1` are 17800 nM, 13800 nM, 15500 nM, 4680 nM and 7590 nM.
Regarding `COc1ccc(-c2cc3ccccc3c3nc(N)c4ccccc4c23)c(OC)c1`, the GI50 in the test on CCRF-CEM is 309 nM; in the test on HL-60, 309 nM; in the test on MOLT-4, 933 nM; with RPMI-8226, 363 nM; with K562 it was 219 nM.

The values above are taken from ChEMBL document CHEMBL1143591, “Synthesis and biological evaluation of 11-substituted 6-aminobenzo[c]phenanthridine derivatives, a new class of antitumor agents” (2005).
